The target in one data set is T1, Histone deacetylase 8 (Homo sapiens, UniProt Q9BY41).
T1 sequence (Q9BY41 whole entry): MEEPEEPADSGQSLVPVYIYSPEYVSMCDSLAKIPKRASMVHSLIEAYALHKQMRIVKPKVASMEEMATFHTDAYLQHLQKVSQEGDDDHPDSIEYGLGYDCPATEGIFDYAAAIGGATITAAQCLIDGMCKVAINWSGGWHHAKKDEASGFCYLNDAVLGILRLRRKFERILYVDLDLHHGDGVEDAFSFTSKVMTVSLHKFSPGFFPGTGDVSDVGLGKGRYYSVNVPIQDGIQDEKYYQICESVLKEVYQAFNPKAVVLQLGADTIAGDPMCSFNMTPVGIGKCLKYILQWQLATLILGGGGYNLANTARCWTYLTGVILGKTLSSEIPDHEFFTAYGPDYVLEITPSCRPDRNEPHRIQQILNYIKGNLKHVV
As to the kind of experiment: Inhibition of recombinant human HDAC8 assessed as decrease in deacetylation of FLUOR DE LYS substrate preincubated for 10 mins followed by substrate addition and measured after 30 mins by fluorescence based assay.

For another data set, the target named is Histone deacetylase 2 (Homo sapiens, UniProt Q92769). Put plainly: Inhibition of recombinant human HDAC2 assessed as decrease in deacetylation of FLUOR DE LYS Green substrate preincubated for 10 mins followed by substrate addition and measured after 30 mins by fluorescence based assay.
Data set [1] has as its system A549. Put plainly: Antiproliferative activity against human A549 cells assessed as growth inhibition at 2 uM after 72 hrs by CCK-8 assay relative to control. It counts as functional. The following applies: A549, 72 h, read-out: GI. In general terms: Tetrazolium assays rely on reduction of a dye to a coloured formazan, in cell work by metabolically active cells.
The subject of data set [2] is A549. Put plainly: Antiproliferative activity against human A549 cells assessed as growth inhibition at 8 uM after 72 hrs by CCK-8 assay relative to control. Conditions: A549, 72 h, read-out: GI. It counts as functional.
The subject of data set [3] is A-375. As to the kind of experiment: Antiproliferative activity against human A375 cells assessed as growth inhibition at 8 uM after 72 hrs by CCK-8 assay relative to control. The format is functional. The following applies: A-375, 72 h, read-out: GI.
Data set [4] relates to A-375. Put plainly: Antiproliferative activity against human A375 cells assessed as decrease in cell viability after 72 hrs by CCK-8 assay. The format is functional, cell-based. The following applies: A-375, 72 h. The procedure, abridged:
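Cells grown to 70–85% confluence (A375, A549, HCT116 in RPMI1640; HeLa, SMMC7721 in DMEM; 10% FBS, 37 °C, 5% CO2), seeded 4000/well, dosed after 12 h across a concentration range, incubated 72 h, then CCK-8 for 1 h; absorbance at 450 nm. IC50 as mean ± SD of three separate experiments.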

Data set [5] deals with A549. Put plainly: Cell cycle arrest in human A549 cells assessed as accumulation of cells at G0/G1 phase at 0.5 uM after 48 hrs by propidium iodide staining-based flow cytometry (reference value: 73.35%). It counts as functional.
The test system of data set [6] is A549. As to the kind of experiment: Induction of apoptosis in human A549 cells after 48 hrs by Annexin V-FITC/propidium iodide staining based flow cytometry. The format is functional, cell-based. The method, boiled down:
(§1)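 A549 seeded 4×10⁶ cells/well, dosed after 12 h with compound at various concentrations, harvested after 48 h. Resuspended in annexin-binding buffer, stained with Annexin V-FITC and propidium iodide for 15 min in the dark, analysed by flow cytometry; means of three separate experiments.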

In data set [7] the test system is A549. As to the kind of experiment: Induction of apoptosis in human A549 cells assessed as early apoptotic cells at 0.5 uM after 48 hrs by Annexin V-FITC/propidium iodide staining based flow cytometry (reference value: 1.19%). The format is functional. The method, boiled down: as §1
On the technique in general: In flow cytometry, cells or beads pass a laser one at a time.

For data set [8], the system named is A549. As to the kind of experiment: Induction of apoptosis in human A549 cells assessed as late apoptotic cells at 1 uM after 48 hrs by Annexin V-FITC/propidium iodide staining based flow cytometry (reference value: 0.637%). The format is functional. The method, boiled down:
as §1

Data set [9] deals with A549. Put plainly: Induction of apoptosis in human A549 cells assessed as necrotic cells at 1 uM after 48 hrs by Annexin V-FITC/propidium iodide staining based flow cytometry (reference value: 0.135%). The format is functional. The procedure, abridged:
as §1

Data set [10] has as its system A549. Put plainly: Induction of apoptosis in human A549 cells assessed as viable cells at 2 uM after 48 hrs by Annexin V-FITC/propidium iodide staining based flow cytometry (reference value: 98%). It counts as functional. The following applies: A549, 48 h, read-out: Activity. The procedure, abridged:
as §1

For data set [11], the system named is A549. As to the kind of experiment: Induction of apoptosis in human A549 cells assessed as late apoptotic cells at 2 uM after 48 hrs by Annexin V-FITC/propidium iodide staining based flow cytometry (reference value: 0.637%). The format is functional. The procedure, abridged:
as §1

In data set [12] the test system is A549. As to the kind of experiment: Cell cycle arrest in human A549 cells assessed as accumulation of cells at S phase at 0.5 uM after 48 hrs by propidium iodide staining-based flow cytometry (reference value: 12.83%). It counts as functional.
Data set [13] concerns A549. Put plainly: Cell cycle arrest in human A549 cells assessed as accumulation of cells at G2/M phase at 1 uM after 48 hrs by propidium iodide staining-based flow cytometry (reference value: 13.62%). The format is functional.
In data set [14] the test system is A549. Put plainly: Cell cycle arrest in human A549 cells assessed as accumulation of cells at G2/M phase at 2 uM after 48 hrs by propidium iodide staining-based flow cytometry (reference value: 13.62%). It counts as functional.
A short description of data set [15]: AUC (0 to t) in ICR mouse at 4 mg/kg, iv after 0.08 to 24 hrs by LC-MS/MS analysis. It counts as ADME, organism-based. Also noted: time upper 24 hr, dose 4 mg/kg, time lower 0.08 hr, route intravenous. Conditions: in vivo. The method, boiled down: (§2)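 Male ICR mice (29.7~37.4 g), single iv dose 4 mg/kg in DMSO:40% SBE-β-CD 20:80 (v/v). Retro-orbital blood at 0.08–24 h into EDTA-K2 tubes; plasma protein-precipitated with acetonitrile containing internal standards, analysed by LC-MS/MS; n=3 per time point; noncompartmental analysis.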

Data set [16] can be described thus: AUC (0 to infinity) in ICR mouse at 4 mg/kg, iv after 0.08 to 24 hrs by LC-MS/MS analysis. It counts as ADME, organism-based. Also noted: dose 4 mg/kg, time infinity, route intravenous. The following applies: in vivo. The method, boiled down: as §2
Data set [17] in a line: Volume of distribution at steady state n ICR mouse at 4 mg/kg, iv after 0.08 to 24 hrs by LC-MS/MS analysis. The following applies: in vivo, read-out: Vdss. The format is ADME, organism-based. The method, boiled down: as §2
In data set [18] the test system is A549. As to the kind of experiment: Antitumor activity against human A549 cells xenografted in Balb/c nude mouse assessed as tumor growth inhibition at 25 mg/kg, ip administered twice per day for 21 days relative to control. The format is functional. The following applies: 504 h, read-out: TGI. The procedure, abridged: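 Female BALB/c nude mice, 5–6 weeks, implanted s.c. in right axilla with 3×10⁶ A549 cells; randomized at ~95 mm³ tumor volume, 4 per group. Dosed ip 25 mg/kg twice daily for 21 days; vehicle controls got DMA & 5% Solutol HS-15 (5:95). Tumor size (V=length×width²/2) and body weight measured every 3 days; TGI from volume change relative to control.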
(In general: In xenograft studies the graft and the host belong to different species.)

Data set [19] concerns A549. As to the kind of experiment: Inhibition of colony formation in human A549 cells incubated for 10 to 14 days by crystal violet staining based assay. The format is functional, cell-based. The method, boiled down: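 A549 seeded 3000 cells/well, treated after 12 h at 0.5, 1 and 2 µM, grown 10–14 days, fixed in 4% paraformaldehyde for 15 min and stained with 0.1% crystal violet.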

Usually IC50 stands for the concentration that gives 50% inhibition. As a reminder, the AUC(0-t) is exposure summed from dosing to a finite time, without extrapolation to infinity. Read a high AUC(0-t) as more exposure. As a reminder, the AUC(0-inf) is total exposure, with the tail of the curve extrapolated. Read a low AUC(0-inf) as low exposure.

Chain of Histone deacetylase 2 (Q92769 whole entry): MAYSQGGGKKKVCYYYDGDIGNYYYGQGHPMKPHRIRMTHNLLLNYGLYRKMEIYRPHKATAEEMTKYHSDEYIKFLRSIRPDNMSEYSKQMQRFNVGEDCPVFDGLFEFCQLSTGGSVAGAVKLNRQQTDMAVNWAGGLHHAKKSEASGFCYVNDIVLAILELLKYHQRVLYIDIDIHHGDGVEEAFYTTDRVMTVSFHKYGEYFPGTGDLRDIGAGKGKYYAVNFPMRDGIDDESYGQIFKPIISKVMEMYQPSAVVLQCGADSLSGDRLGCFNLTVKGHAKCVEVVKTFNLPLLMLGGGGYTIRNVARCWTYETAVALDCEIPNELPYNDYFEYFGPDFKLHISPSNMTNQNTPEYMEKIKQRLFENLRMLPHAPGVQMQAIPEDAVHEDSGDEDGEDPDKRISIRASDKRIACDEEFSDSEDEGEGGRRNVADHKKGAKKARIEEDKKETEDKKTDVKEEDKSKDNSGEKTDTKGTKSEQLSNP

Consider `CCc1ccc(SCc2ccc(C(=O)Nc3ccccc3N)cc2)cc1`, for which the IC50 at Histone deacetylase 8 was above 32000 nM; on Histone deacetylase 2, 144 nM; with A-375 [4] it was 2420 nM. Also, the inhibition of growth at 2 µM with A549 [1] worked out at 53.6%. Besides, the inhibition of growth at 8 µM is 91.4% with A549 [2] and 71.1% in the data set on A-375 [3]. In addition, the Activity in the data set on A549 [5] was 33.89%; in the data set on A549 [6], “Dose-dependent effect”; in the data set on A549 [7] it was 11%; in the data set with A549 [8], 14.6%; in the data set with A549 [9] it was 8.44%; with A549 [11] it was 16.7%. For the same compound, the Activity with A549 [12] was determined as 12.56%; with A549 [13], 59.87%; with A549 [14], 66.48%. Further, the viability at 2 µM in the data set with A549 [10] was 63.5%. Also, the AUC(0-t) in [15] is 868 ng·h/mL. In data set [16], this compound had an AUC(0-inf) of 874 ng·h/mL. Moreover, the Vd in data set [17] worked out at 3.46 L/kg. The inhibition in vivo at 25 mg/kg in the data set on A549 [18] is 62.7%. In addition, in the data set with A549 [19], the inhibition entry is “Dose-dependent effect”.
With `COc1ccc(SCc2ccc(C(=O)Nc3ccccc3N)cc2)cc1`, the results for the IC50 at Histone deacetylase 8, at Histone deacetylase 2 and in the data set with A-375 [4] were above 32000 nM, 205 nM and 3010 nM, respectively. For the same compound, the inhibition of growth at 2 µM in the data set with A549 [1] is 45.7%. The inhibition of growth at 8 µM in the data set on A549 [2] was found to be 70.7%; in the data set with A-375 [3], 81.8%. Also, the Activity in the data set on A549 [5] was 64.38%; in the data set on A549 [6] it was “Dose-dependent effect”; with A549 [7], 5.21%; with A549 [8], 10.8%; in the data set with A549 [9], 1.5%; with A549 [11] it was 26.6%. Further, the Activity in the data set on A549 [12] was 17.55%; in the data set on A549 [13] it was 38.3%; with A549 [14], 48.06%. The viability at 2 µM in the data set on A549 [10] came out at 47.5%. The same compound showed an AUC(0-t) in data set [15] of 737 ng·h/mL. In [16], this compound displayed an AUC(0-inf) of 740 ng·h/mL. Moreover, in data set [17], the Vd amounted to 1.74 L/kg. Also, in the data set on A549 [18], the inhibition in vivo at 25 mg/kg amounted to 57.9%. In addition, the inhibition result in the data set with A549 [19] was “Dose-dependent effect”.

Values taken from ChEMBL document CHEMBL4396885, “Thioether-based 2-aminobenzamide derivatives: Novel HDAC inhibitors with potent in vitro and in vivo antitumor activity” (Eur J Med Chem, 2019).
